# Test results taken from ChEMBL document CHEMBL3856284, “Discovery, design and synthesis of 6H-anthra[1,9-cd]isoxazol-6-one scaffold as G9a inhibitor through a combination of shape-based virtual screening and structure-based molecular modification” (Bioorg Med Chem, 2016).
# The source made the active and inactive calls. The calls are words filed in the database; no cut-off is given here.
# Columns and labels:
# [1] = test system: MCF7; test: Induction of necrosis in human MCF7 cells at 8 uM after 24 hrs by inverted light microscopic method; type: functional, cell-based
# Outline: (§1)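 MCF-7 cells were incubated 24 h with 2, 4 or 8 µM compound, with an untreated group as control. Cell morphology (distortion, blebbing, shrinkage, rounding, necrosis) was examined under an inverted light microscope at ×200.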
# [2] = test system: Mus musculus; test: AUC in mouse at 10 mg/kg, po after 5 mins to 24 hrs by LC-MS/MS analysis; conditions: in vivo
# [3] = test system: Mus musculus; test: Half life in mouse at 10 mg/kg, po after 5 mins to 24 hrs by LC-MS/MS analysis; conditions: in vivo
# [4] = test system: MCF7; test: Induction of apoptosis in human MCF7 cells assessed as early apoptotic cells at 8 uM after 48 hrs by annexin V staining-based flow cytometric analysis (reference value: 0.5%); type: functional
# [5] = test system: MCF7; test: Induction of phenotypic changes in human MCF7 cells assessed as membrane blebbing at 4 uM after 24 hrs by inverted light microscopic method; type: functional, cell-based; outline: as §1
# [6] = test system: MCF7; test: Induction of apoptosis in human MCF7 cells assessed as necrotic cells at 2 uM after 48 hrs by annexin V staining-based flow cytometric analysis (reference value: 5.65%); type: functional
# [7] = test system: Mus musculus; test: Cmax in mouse at 10 mg/kg, iv after 2 mins to 24 hrs by LC-MS/MS analysis; conditions: in vivo
# [8] = test system: MCF7; test: Induction of phenotypic changes in human MCF7 cells assessed as round in shape at 8 uM after 24 hrs by inverted light microscopic method; type: functional, cell-based; outline: as §1
# [9] = test system: Mus musculus; test: Tmax in mouse at 10 mg/kg, iv after 2 mins to 24 hrs by LC-MS/MS analysis; conditions: in vivo
# [10] = test system: Mus musculus; test: Clearance in mouse at 10 mg/kg, iv after 2 mins to 24 hrs by LC-MS/MS analysis; conditions: in vivo
# [11] = test system: MCF7; test: Induction of apoptosis in human MCF7 cells assessed as late apoptotic cells at 8 uM after 48 hrs by annexin V staining-based flow cytometric analysis (reference value: 11%); type: functional
# [12] = test system: MCF7; test: Induction of apoptosis in human MCF7 cells assessed as viable cells at 4 uM after 48 hrs by annexin V staining-based flow cytometric analysis (reference value: 82.85%); type: functional; conditions: MCF7, 48 h, read-out: Activity
# [13] = test system: Mus musculus; test: Volume of distribution in mouse at 10 mg/kg, po after 5 mins to 24 hrs by LC-MS/MS analysis; conditions: in vivo
# [14] = Antiproliferative activity against human MCF7 cells assessed as inhibition of cell viability after 72 hrs by MTT assay; type: functional, cell-based; conditions: MCF7, 72 h
# [15] = test system: MCF7; test: Induction of apoptosis in human MCF7 cells assessed as viable cells at 2 uM after 48 hrs by annexin V staining-based flow cytometric analysis (reference value: 82.85%); type: functional; conditions: MCF7, 48 h, read-out: Activity
# [16] = test system: MCF7; test: Induction of apoptosis in human MCF7 cells assessed as early apoptotic cells at 4 uM after 48 hrs by annexin V staining-based flow cytometric analysis (reference value: 0.5%); type: functional
# [17] = test system: MCF7; test: Induction of apoptosis in human MCF7 cells assessed as viable cells at 8 uM after 48 hrs by annexin V staining-based flow cytometric analysis (reference value: 82.85%); type: functional; conditions: MCF7, 48 h, read-out: Activity
# [18] = test system: MCF7; test: Induction of phenotypic changes in human MCF7 cells assessed as shrinkage at 4 uM after 24 hrs by inverted light microscopic method; type: functional, cell-based; outline: as §1
# [19] = Antiproliferative activity against human HepG2 cells assessed as inhibition of cell viability after 72 hrs by MTT assay; type: functional, cell-based; conditions: HepG2, 72 h
# [20] = test system: MCF7; test: Induction of apoptosis in human MCF7 cells assessed as necrotic cells at 8 uM after 48 hrs by annexin V staining-based flow cytometric analysis (reference value: 5.65%); type: functional
# [21] = test system: Mus musculus; test: Clearance in mouse at 10 mg/kg, po after 5 mins to 24 hrs by LC-MS/MS analysis; conditions: in vivo
# [22] = test system: Mus musculus; test: Volume of distribution in mouse at 10 mg/kg, iv after 2 mins to 24 hrs by LC-MS/MS analysis; conditions: in vivo
# [23] = target: T1, Histone-lysine N-methyltransferase EHMT2 (Homo sapiens) (UniProt Q96KQ7); test: Inhibition of G9a in human MCF7 cells assessed as decrease in trimethylation level of H3K9 after 48 hrs by Western blot method; type: cell-based
# T1 sequence (whole entry): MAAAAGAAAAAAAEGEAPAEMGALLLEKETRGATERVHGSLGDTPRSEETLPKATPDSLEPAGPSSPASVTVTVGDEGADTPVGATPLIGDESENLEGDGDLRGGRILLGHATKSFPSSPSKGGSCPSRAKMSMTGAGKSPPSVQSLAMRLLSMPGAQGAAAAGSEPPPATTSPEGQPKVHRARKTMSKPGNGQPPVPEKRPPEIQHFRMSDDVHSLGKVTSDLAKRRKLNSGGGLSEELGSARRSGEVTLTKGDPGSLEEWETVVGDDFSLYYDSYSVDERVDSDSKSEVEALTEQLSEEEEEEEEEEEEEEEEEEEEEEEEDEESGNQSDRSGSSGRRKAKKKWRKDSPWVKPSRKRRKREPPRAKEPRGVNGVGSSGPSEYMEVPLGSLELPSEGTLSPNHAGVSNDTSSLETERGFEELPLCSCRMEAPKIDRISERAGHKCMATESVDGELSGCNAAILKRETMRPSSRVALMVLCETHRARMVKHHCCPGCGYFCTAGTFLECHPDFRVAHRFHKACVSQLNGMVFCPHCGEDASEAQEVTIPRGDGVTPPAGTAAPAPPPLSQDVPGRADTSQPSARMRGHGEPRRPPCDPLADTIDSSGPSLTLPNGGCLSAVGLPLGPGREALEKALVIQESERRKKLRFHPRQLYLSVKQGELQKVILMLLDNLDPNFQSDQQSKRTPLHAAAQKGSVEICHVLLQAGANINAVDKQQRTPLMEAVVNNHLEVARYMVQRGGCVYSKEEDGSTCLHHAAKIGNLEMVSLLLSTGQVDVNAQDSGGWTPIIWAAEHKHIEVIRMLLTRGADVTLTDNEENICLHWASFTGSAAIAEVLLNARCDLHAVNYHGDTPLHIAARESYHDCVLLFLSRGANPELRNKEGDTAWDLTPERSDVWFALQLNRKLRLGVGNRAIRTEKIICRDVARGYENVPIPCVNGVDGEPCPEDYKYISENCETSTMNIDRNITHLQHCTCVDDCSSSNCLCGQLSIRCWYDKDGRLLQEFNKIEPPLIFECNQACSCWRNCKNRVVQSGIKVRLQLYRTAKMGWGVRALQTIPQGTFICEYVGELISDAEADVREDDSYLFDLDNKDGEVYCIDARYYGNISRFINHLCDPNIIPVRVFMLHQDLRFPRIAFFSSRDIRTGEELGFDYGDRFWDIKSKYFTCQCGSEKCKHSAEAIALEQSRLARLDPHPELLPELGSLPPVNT
structure (smiles),measurement,setting,value
O=C1c2ccccc2-c2onc3c(N4CCCCC4)cc(NCCN4CCCC4)c1c23,Activity,[1],Active
same,AUC,[2],724 ng·h/mL
same,half-life,[3],4 h
same,Activity,[4],2.75%
same,Activity,[5],Active
same,Activity,[6],3.2%
same,Cmax,[7],188 ng/mL
same,Activity,[8],Active
same,Tmax,[9],7.2 min
same,clearance,[10],135 mL/min/kg
same,Activity,[11],30.05%
same,viability at 4 µM,[12],70%
same,Vd,[13],90.7 L/kg
same,IC50,[14],4.52 µM
same,viability at 2 µM,[15],78.2%
same,Activity,[16],0.8%
same,viability at 8 µM,[17],66.5%
same,Activity,[18],Active
same,IC50,[19],7.93 µM
same,Activity,[20],0.75%
same,CL/F,[21],253 mL/min/kg
same,Vd,[22],80.2 L/kg
same,inhibition,[23],Dose-dependent effect
